In ChEMBL document CHEMBL1759898, “Synthesis of 5-arylated N-arylthiazole-2-amines as potential skeletal muscle cell differentiation promoters” (Bioorg Med Chem Lett, 2011):
Activity calls are given as the source filed them. No cut-off for these calls is given here.

Columns and labels:
Type in all cases: functional, cell-based
[1] = test system: C2C12; assay: Induction of cell differentiation in mouse C2C12 cells assessed as myotube formation at 5 uM
How it was run: (§1)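 C2C12 myoblasts grown 2 days in growth medium to about 70% confluence, then differentiation induced by serum reduction in differentiation medium containing compound at 5 µM final (from 20 mM DMSO stock). Controls received equal DMSO. Incubation at 37 °C for 7 days, medium changed at days 3 and 5. Myotube morphology was photographed under the microscope at 3, 5 and 7 days. Duplicates, four controls.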

[2] = test system: C2C12; assay: Induction of cell differentiation in mouse C2C12 cells assessed as myotube formation at 5 uM after 5 days; how it was run: as §1
[3] = test system: C2C12; assay: Induction of cell differentiation in mouse C2C12 cells assessed as myotube formation at 5 uM after 3 days; how it was run: as §1
[4] = test system: C2C12; assay: Induction of cell differentiation in mouse C2C12 cells assessed as myotube formation at 5 uM after 7 days; how it was run: as §1

O=[N+]([O-])c1ccc(-c2cnc(N(Cc3ccccc3)c3ccccc3)s2)cc1
Activity [1]: inactive

c1ccc(CN(c2ccccc2)c2ncc(-c3cccs3)s2)cc1
Activity [2]: Active
Activity [3]: Active
Activity [4]: Active
Activity [1]: Active

O=[N+]([O-])c1cccc(-c2cnc(N(Cc3ccccc3)c3ccccc3)s2)c1
Activity [1]: Active

Fc1ccc(-c2cnc(N(Cc3ccccc3)c3ccccc3)s2)cc1
Activity [1]: Active

c1ccc(CN(c2ccccc2)c2ncc(-c3ccccc3)s2)cc1
Activity [1]: Active

CCOC(=O)c1ccc(-c2cnc(N(Cc3ccccc3)c3ccccc3)s2)cc1
Activity [1]: Active

Fc1ncccc1-c1cnc(N(Cc2ccccc2)c2ccccc2)s1
Activity [1]: Active

Cc1ccccc1-c1cnc(N(Cc2ccccc2)c2ccccc2)s1
Activity [1]: inactive

Cc1ccc(-c2cnc(N(Cc3ccccc3)c3ccccc3)s2)cc1
Activity [1]: inactive
